Experimental data from the EternaBench riboswitch data.

Tested on: MS2 coat protein
Experiment: apparent Kd, MS2 coat protein; higher = weaker binding; RNA-MaP array
Summary of the method: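 Designed RNAs were transcribed in place on an Illumina sequencing chip from sequenced DNA templates. At room temperature and with or without input ligand, they were incubated with fluorescently labeled MS2 coat protein from 1.5 nM to 3 μM, for 0.8–1.5 h at the lowest and 10–20 min at the highest concentrations. Apparent Kd is the median of the binding-curve fits made per cluster, with designs measured on fewer than 10 clusters excluded.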

[1] = designed as: OFF switch for flavin mononucleotide, no ligand
[2] = ligand present: flavin mononucleotide, designed as: OFF switch for flavin mononucleotide
[3] = designed as: ON switch for flavin mononucleotide, no ligand
[4] = ligand present: flavin mononucleotide, designed as: ON switch for flavin mononucleotide
[5] = ligand present: theophylline, designed as: ON switch for theophylline
[6] = designed as: OFF switch for tryptophan, no ligand
[7] = ligand present: tryptophan, designed as: OFF switch for tryptophan

Sequence | apparent Kd [1] [µM] | apparent Kd [2] [µM] | apparent Kd [3] [µM] | apparent Kd [4] [µM] | also measured
GGAAGCUCCUUGAGACAUGAGGAUCACCCAUGUGCCAUUCCGAGAAGGUAGACUGGACGAGAGGCUAAGGAUAUCGGCGCGCUC | 0.0167 | 0.0156 |  |  | 
CCGAACAUGAGGAUCACCCAUGUAUCCGAGCGAGGACCGGUACGGCCGCCACUCGAACUGCACCGGAAAAGGGAAACACCGAUCC |  |  |  |  | apparent Kd (designed as: ON switch for tryptophan, no ligand): 0.0562 µM; apparent Kd (ligand present: tryptophan, designed as: ON switch for tryptophan): 0.0618 µM
ACACCACAGCAGAAGGGUACAUUCUCCACGCGUACAGGAUAUGCGGACUCGGCGUCUCUGACAUGAGGAUCACCCAUGUUUUCU |  |  | 0.0859 | 0.0291 | 
GCGAUAGCUGUCAAGGAUAUGAGGCUGACCACAUGAGGAUCACCCAUGUUUACAACAAAAUAGAUUCAGAAGGUGACAACAAGUAG |  |  | 0.0803 | 0.0181 | 
UAACUGGACCAGAAGGGAGCGCGUCGCGCAUCAACAUACAUGAGGAUCACCCAUGUUCGAGAGUCUCAGGAUAUGGCCGGUAUA |  |  | 0.00992 | 0.00791 | 
ACUAGUAGGCAAGGAUAUGGCCUCAUAAGAUAGCCAGAAGGUGCUACGGACAUGAGGAUCACCCAUGUGCAGCUCGUACGGUGG |  |  | 0.367 | 0.155 | 
AAUCUCUCUGCAGGAUAUGGUCGCUGAGCUACUCCAGAAGGGCAGUGAGUAAGAUCGUCAGACAUGAGGAUCACCCAUGUAUUU | 0.0358 | 0.0309 |  |  | 
UAGGAUCAAGUAGGAUAUGUAGAACGGCUUUGUACAGAAGGACUAGUACAUGAGGAUCACCCAUGUUAGGGUACCUCUAAGGCA |  | 0.198 |  |  | 
CCGAAUCAAACUGAUAGUCUACAUGAGGAUCACCCAUGUGAAAAGGAUAUCUUUUGAACUGACGAAGAGAAGGUUUUAGAGGGU | 0.00777 | 0.008 |  |  | 
GUAACACAUGAGGAUCACCCAUGUUCCGAUACCAGUAUUGAAGAUUACCCUUGGCAGCGGGUAGGUCGGAGUGGACGGCCCGAGC |  |  |  |  | apparent Kd [5]: 0.0261 µM
AAUUGGAUCACAUGAGGAUCACCCAUGUCGGAAACUUUACUCAGAAGGAUGUGUACUUUUUCCACAUAGGAUAUGAGUACGACA | 0.0694 | 0.0746 |  |  | 
GGUCAGCAGUCGGCCGCCACUAGUAUACAUGAGGAUCACCCAUGUCCCUUGCGCCUCACCGAUUUUAGGACCGGGACACUGCCUG |  |  |  |  | apparent Kd [6]: 0.0328 µM; apparent Kd [7]: 0.0293 µM
CCUUUACAUGAGGAUCACCCAUGUGAAAUGGAUUGCGUAAAUAGAAGGCAUCAGAUCGUACAUGAUGAGGAUAUAUUAUCGAGU |  |  | 0.0153 | 0.00744 | 
UCACUCCUGAUGGAUACCAGUUACUAACGCAACAUGAGGAUCACCCAUGUGAACACUCAGAACCCUUGGCAGCCAGGAGAACGAA |  |  |  |  | apparent Kd (designed as: ON switch for theophylline, no ligand): 0.0482 µM; apparent Kd [5]: 0.0255 µM
UCACAGUCCCAGAAGGCCUUGUCAGAUUCAUAAGGAGGAUAUGGAUUACAUGAGGAUCACCCAUGUGAAUACUUACAGAGCAAC |  |  | 0.0793 | 0.0154 | 
UACCGAGGGACAGGAUAUUGAGCAUGCCUCGCCCAAGAAGGGUCUUCUGGAGUGACUUAUAACAUGAGGAUCACCCAUGUGAUC | 0.41 | 0.262 |  |  | 
UGCGUGGGAAAGAAGGCGUCCGAAUUGUGGCCACGAGGAUAUUUCCGGCGCACAUGAGGAUCACCCAUGUUCAGCUGGUAGCGU |  |  | 0.0325 | 0.0221 | 
UAUAUGAAGGGAGGAUAUGACCGAGAGUAAAUGUCAGAAGGCCCGUUUCUUCACCAACGUCCGGUACAUGAGGAUCACCCAUGU |  |  | 0.0113 | 0.00886 | 
GUUACCAUGUCGGCCGCCACUAACAAGGUUAUGGCAAGUCUACACGACAUGAGGAUCACCCAUGUUAGGACCGGGACCCAUACCC |  |  |  |  | apparent Kd [6]: 0.0134 µM; apparent Kd [7]: 0.014 µM
AGCAUGGUUGGAGGAUAUUCCGCCGUAGUGCUGAAUCCCGGACAUGAGGAUCACCCAUGUGAGCGGAAGAAGGCCAAGUUGUCC | 0.0155 | 0.0632 |  |  | 
CGCAGACAUGAGGAUCACCCAUGUACCAUGAACAGGAAUACAAGAAGGGCAAACUUUAGAUUGAUGCAGGAUAUUGUCACGAGA |  |  | 0.0258 | 0.014 | 

Sequence | apparent Kd [1] [µM] | apparent Kd [2] [µM] | apparent Kd [3] [µM] | apparent Kd [4] [µM] | also measured
CACUACUCCCAAGGAUAUUACGCUACAAAUCUUACUAACAUGAGGAUCACCCAUGUUCGGAACGGAAAGAAGGUGGGCUUAUAC |  |  | 0.00938 | 0.00822 | 
UACCUUAUUGUUAGGAUAUGCAGAUACAAAGGUGAGCAGAAGGAACAUGAGGAUCACCCAUGUAAAAUAAUAAA | 0.0166 | 0.048 |  |  | 
UUCUACAUGAGGAUCACCCAUGUCCCUGGGACCCUUGCAUCCAGAAGGCACGACUAGAUGGUGUGUGAGGAUAUGGAGGCGCUU | 0.162 | 0.144 |  |  | 
AACAAGGAAGGAUAUACAUGAGGAUCACCCAUGUCACUAGGGCCUCCCGCUUCGCUGUGUAGAAGGACCAUGAA | 0.00974 | 0.00889 |  |  | 
AAAACAUGAGGAUCACCCAUGUCCAAAUAAAUACACGGAACUAGAAGGGAAAAUCGAAAUUAAUAUCAGGAUAUAGGCAAAGCA |  |  | 0.053 | 0.0422 | 
AAACGCUAUGCGGCCGCCACUAAGGUUGGCGUCUAUGUCGUUUAAGACAUGAGGAUCACCCAUGUUAGGACCGGGCAUGUCCGCG |  |  |  |  | apparent Kd [6]: 0.0212 µM; apparent Kd [7]: 0.0211 µM
CAGGCUUUCAAGAAGGACCUGGUAACAUCAGUGGUAGGAUAUUGGUUAAGCUUGGCUUGACAUGAGGAUCACCCAUGUGGCGUA |  |  | 0.0474 | 0.0115 | 
CUGUUUACAUGAGCCCGUCAUAUAUACGAUACCAGUUAAAGAUGAAACCCUUGGCAGCGUAGGACAUGAGGAUCACCCAUGUGCC |  |  |  |  | apparent Kd (designed as: OFF switch for theophylline, no ligand): 0.0186 µM; apparent Kd (ligand present: theophylline, designed as: OFF switch for theophylline): 0.0331 µM
AUAUUUUCAGGAUAUCAACUUCACUACAUGAGGAUCACCCAUGUCCUCUAUUGUUUACUGUGAGAAGGGAAAGAGA | 1.01 | 0.507 |  |  | 
CGCCUAGGGUAUCAGGAUAUGACGGGCAUAACAUGAGGAUCACCCAUGUAAGAGUAGUACAGUUGUCAGAAGGGAUGAUCUAGAAU |  |  | 0.162 | 0.0255 | 
CCAACAACGGAGAAGGCGUGACUGGUUUCACAGACAGUGUGGCACAUGAGGAUCACCCAUGUGAACGAGGAUAUCCGUGUGCGA |  |  | 0.0116 | 0.0074 | 
GGACUACAUGAGGAUCACCCAUGUUUUUAAGACACAGGAUAUGAUCACCGCGGACAUGUAUCAGAAGGGUGUACAU |  |  | 0.0218 | 0.0101 | 
GACCAACAUGAGGAUCACCCAUGUCGAGUUGGAAGUUUUACGAGAAGGAUCCUCCUGCCGAGCGGAUAGGAUAUCGAAACGGAC | 0.0115 | 0.00893 |  |  | 
AACGCGCAAGAGAAGGGACGGGAGAUUCCGUGGGCUCUGAUCCUACAUGAGGAUCACCCAUGUAGUCAGGAUAUCUGGAGACGC | 0.106 | 0.124 |  |  | 
GUAGAGCUCAUAGGAUAUACUCGACCGGAGGCAGUAGAAGGAUGCGUCAAAUACAUGAGGAUCACCCAUGUGAUGGUAAUCGUC | 0.0136 | 0.0144 |  |  | 
ACAUGAGGAUCACCCAUGUGCCUCGAUAGGUAACUGAGACCCAGAAGGCCAGCGCGUUGCGCCUUGGAGGAUAUGGCAAACAAG |  |  | 0.0345 | 0.0197 | 
GCUCUCCAAGGAUAUUAGGUGUGUUACAUGAGGAUCACCCAUGUUUUCCAAUGAAUCGUCUAAGAAGGUGGCUAUU | 0.0143 | 0.0129 |  |  | 
AAUGAAUCCAAGAAGGAACACCAGGCGCACGUAAUCCAACAUGAGGAUCACCCAUGUAUAUUCUGUAAGGAUAUUGGAUUAAAG | 0.00745 | 0.00724 |  |  | 
GACAGUUUAUAGGAUAUCGACUCGACUGGGCAUCGAGAAGGAUAAACAUGAGGAUCACCCAUGUGUGGUAGGAA | 0.0392 | 0.125 |  |  | 
UGACCAUGCGAGAAGGCGUACAUGAGGAUCACCCAUGUUCGUAGAACAAUCGGGUAAGCAUGGCACGAGGAUAUCGCCAAUGCC | 0.0231 | 0.0936 |  |  | 
